Test results taken from ChEMBL document CHEMBL4024771, “Optimization of Orally Bioavailable Enhancer of Zeste Homolog 2 (EZH2) Inhibitors Using Ligand and Property-Based Design Strategies: Identification of Development Candidate …” (J Med Chem, 2018).
Values after ≈ are worked out from the molar mass of the structure shown. Active and inactive are the calls of the source. The calls are words filed in the database; no cut-off is given here.

Assays:
Salmonella typhimurium = experiment: Mutagenicity in Salmonella typhimurium by Ames assay; format: toxicity; details: salmonella enterica subsp. enterica serovar typhimurium
[1] = Intrinsic clearance in human liver microsomes assessed per mg protein at 1 uM preincubated for 10 mins followed by NADPH addition measured after 45 mins by LC-MS/MS analysis; format: ADME, microsome; details: liver microsomes, read-out: CLH
In short: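 Test compound (1 μM) with pooled liver microsomes (0.8 mg/mL protein) in 100 mM potassium phosphate pH 7.4, 10 min preincubation, started with 2 mM NADPH, 45 min at 37 °C, in triplicate. Samples quenched with cold methanol containing buspirone internal standard, analysed by LC−MS/MS. CLint derived from t1/2 of parent loss (log-linear slope).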

Mus musculus [2] = experiment: Toxicity in mouse xenografted with human KARPAS422 cells harboring EZH2 Y641N mutant assessed as change in body weight at 100 to 300 mg/kg, po bid; format: organism-based; details: in vivo
[3] = target: Voltage-gated inwardly rectifying potassium channel KCNH2 (Homo sapiens, UniProt Q12809); experiment: Inhibition of human ERG
KARPAS-422 [4] = experiment: Antitumor activity against human KARPAS422 cells harboring EZH2 Y641N mutant xenografted in mouse assessed as tumor regression at 100 mg/kg, sc qd measured 40 days post treatment termination on day 31
Cytochrome P450 2C9 = Cytochrome P450 2C9 (Homo sapiens, UniProt P11712); experiment: Inhibition of CYP2C9 (unknown origin); format: ADME
[5] = Thermodynamic solubility in water at 25 degC using crystalline form; format: physicochemical; details: read-out: Therm_solubility
Mus musculus [6] = experiment: In vivo inhibition of EZH2 in mouse xenografted with human KARPAS422 cells harboring EZH2 Y641N mutant assessed as reduction in H3K27me3 level in tumor at 300 mg/kg, po bid measured 4 hrs post last dose on day 9 relative to control; format: functional; details: KARPAS-422, po
In short: (§1)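 Mice bearing Karpas-422 (EZH2 Y641N) xenografts were dosed with crystalline suspension orally twice daily (7 h/17 h) or subcutaneously once daily. Tumors were collected on day 9, 4 h after the last dose, for H3K27me3 quantification.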

KARPAS-422 [7] = experiment: Antiproliferative activity against human KARPAS422 cells after 72 hrs by resazurin assay; format: functional, cell-based; details: Homo sapiens, KARPAS-422, 72 h
[8] = Lipophilicity, log D of the compound at pH 7.4; details: buffer, pH 7.4, logD
[9] = Kinetic solubility of the compound; format: physicochemical; details: read-out: Kinetic_solubility
[10] = target: T1, Histone-lysine N-methyltransferase EZH2 (Homo sapiens, UniProt Q15910); experiment: Inhibition of EZH2 in human KARPAS422 cells assessed as reduction in H3K27me3 level after 72 hrs by ELISA
Target sequence in this assay (Q15910 whole entry): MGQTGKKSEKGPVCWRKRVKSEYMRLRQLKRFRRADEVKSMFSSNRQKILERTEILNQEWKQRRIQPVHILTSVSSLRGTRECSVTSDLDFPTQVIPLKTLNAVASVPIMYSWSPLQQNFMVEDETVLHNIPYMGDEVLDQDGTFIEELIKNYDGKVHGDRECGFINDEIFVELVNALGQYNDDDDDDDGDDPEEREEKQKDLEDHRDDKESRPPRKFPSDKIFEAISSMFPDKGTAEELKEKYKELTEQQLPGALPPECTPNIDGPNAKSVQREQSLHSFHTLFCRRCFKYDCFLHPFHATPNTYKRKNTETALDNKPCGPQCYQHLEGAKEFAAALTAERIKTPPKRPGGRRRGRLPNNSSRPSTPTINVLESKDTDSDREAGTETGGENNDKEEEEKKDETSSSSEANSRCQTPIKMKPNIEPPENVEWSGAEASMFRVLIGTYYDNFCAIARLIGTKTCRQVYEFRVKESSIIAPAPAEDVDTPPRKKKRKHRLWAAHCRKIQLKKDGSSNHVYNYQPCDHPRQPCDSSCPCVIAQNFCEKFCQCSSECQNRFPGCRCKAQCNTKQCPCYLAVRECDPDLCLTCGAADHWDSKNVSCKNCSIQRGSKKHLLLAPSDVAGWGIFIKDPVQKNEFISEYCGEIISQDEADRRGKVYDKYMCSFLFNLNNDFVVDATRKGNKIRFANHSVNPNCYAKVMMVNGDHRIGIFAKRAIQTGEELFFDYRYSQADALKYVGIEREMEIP

[11] = Passive permeability in MDCK cells at 2 uM after 90 mins by LC-MS/MS analysis; format: ADME, cell-based, Canis lupus familiaris; details: dog, MDCK; read-out: permeability
In short: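 Low-efflux MDCK cells (MDCK-LE) on 96-well inserts, used on day 4. Monodirectional transport of 2 μM drug in transport buffer with 0.1% DMSO at 37 °C. Donor and receiver sampled at 0 and 90 min for LC−MS/MS. Donor pH 6.5 and 7.4, receiver pH 7.4.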

Cytochrome P450 2D6 = Cytochrome P450 2D6 (Homo sapiens, UniProt P10635); experiment: Inhibition of CYP2D6 (unknown origin); format: ADME
[12] = Clearance in mouse hepatocytes assessed per million cells; format: ADME, cell-based, Hepatocyte; details: read-out: CLH
Mus musculus [13] = experiment: In vivo inhibition of EZH2 in mouse xenografted with human KARPAS422 cells harboring EZH2 Y641N mutant assessed as reduction in H3K27me3 level in tumor at 100 mg/kg, po bid measured 4 hrs post last dose on day 9 relative to control; format: functional; details: KARPAS-422, po; in short: as §1
KARPAS-422 [14] = experiment: Antitumor activity against human KARPAS422 cells harboring EZH2 Y641N mutant xenografted in mouse assessed as decrease in tumor regression at 100 mg/kg, sc qd measured 40 days post treatment termination on day 31; format: functional, organism-based
[15] = system: Histone-lysine N-methyltransferase EZH2 (Homo sapiens), Q15910 [Y641N]
[16] = target: Histone-lysine N-methyltransferase EZH2 (Homo sapiens, UniProt Q15910, Y641N); experiment: Inhibition of EZH2 Y641N mutant (unknown origin) using oligonucleosomes as substrate after 60 mins in presence of [3H]SAM by scintillation counting analysis
[17] = target: T2, Histone-lysine N-methyltransferase EZH1 (Homo sapiens, UniProt Q92800); experiment: Binding affinity to EZH1 (unknown origin)
T2 sequence (Q92800 whole entry): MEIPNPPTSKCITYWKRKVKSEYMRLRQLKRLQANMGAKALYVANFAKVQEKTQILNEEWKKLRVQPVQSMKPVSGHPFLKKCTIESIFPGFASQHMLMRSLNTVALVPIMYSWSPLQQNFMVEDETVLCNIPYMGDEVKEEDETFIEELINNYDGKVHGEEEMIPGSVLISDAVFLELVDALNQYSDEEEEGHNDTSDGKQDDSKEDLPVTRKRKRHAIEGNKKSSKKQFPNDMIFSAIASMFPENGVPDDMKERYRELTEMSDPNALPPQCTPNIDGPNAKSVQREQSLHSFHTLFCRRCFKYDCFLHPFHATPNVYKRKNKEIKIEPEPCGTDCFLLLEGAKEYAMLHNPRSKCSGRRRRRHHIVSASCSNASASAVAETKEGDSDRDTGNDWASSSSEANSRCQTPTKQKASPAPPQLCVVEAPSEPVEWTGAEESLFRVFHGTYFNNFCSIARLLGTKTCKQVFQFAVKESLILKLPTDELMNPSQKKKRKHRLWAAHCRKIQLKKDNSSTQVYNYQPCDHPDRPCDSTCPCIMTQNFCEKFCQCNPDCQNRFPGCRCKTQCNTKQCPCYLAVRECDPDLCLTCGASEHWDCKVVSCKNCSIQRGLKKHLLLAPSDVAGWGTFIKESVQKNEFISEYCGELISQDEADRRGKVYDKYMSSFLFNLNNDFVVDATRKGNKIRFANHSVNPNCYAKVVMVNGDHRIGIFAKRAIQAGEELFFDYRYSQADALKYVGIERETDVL

KARPAS-422 [18] = experiment: Antitumor activity against human KARPAS422 cells harboring EZH2 Y641N mutant xenografted in mouse assessed as decrease in tumor growth at 100 mg/kg, po bid; format: functional, organism-based
[19] = target: T1, Histone-lysine N-methyltransferase EZH2; experiment: Binding affinity to EZH2 (unknown origin)
Target sequence in this assay (Q15910 whole entry): as the sequence (Q15910 whole entry) above

Mus musculus [20] = experiment: In vivo inhibition of EZH2 in mouse xenografted with human KARPAS422 cells harboring EZH2 Y641N mutant assessed as reduction in H3K27me3 level in tumor at 100 mg/kg, sc qd measured 4 hrs post last dose on day 9 relative to control; format: functional; details: KARPAS-422, sc; in short: as §1
[21] = Clearance in rat hepatocytes assessed per million cells; format: ADME, cell-based, Hepatocyte; details: read-out: CLH
[22] = target: T1, Histone-lysine N-methyltransferase EZH2
Target sequence in this assay (Q15910 whole entry, looked up): as the sequence (Q15910 whole entry) above

Chain of Cytochrome P450 2C9 (P11712 whole entry): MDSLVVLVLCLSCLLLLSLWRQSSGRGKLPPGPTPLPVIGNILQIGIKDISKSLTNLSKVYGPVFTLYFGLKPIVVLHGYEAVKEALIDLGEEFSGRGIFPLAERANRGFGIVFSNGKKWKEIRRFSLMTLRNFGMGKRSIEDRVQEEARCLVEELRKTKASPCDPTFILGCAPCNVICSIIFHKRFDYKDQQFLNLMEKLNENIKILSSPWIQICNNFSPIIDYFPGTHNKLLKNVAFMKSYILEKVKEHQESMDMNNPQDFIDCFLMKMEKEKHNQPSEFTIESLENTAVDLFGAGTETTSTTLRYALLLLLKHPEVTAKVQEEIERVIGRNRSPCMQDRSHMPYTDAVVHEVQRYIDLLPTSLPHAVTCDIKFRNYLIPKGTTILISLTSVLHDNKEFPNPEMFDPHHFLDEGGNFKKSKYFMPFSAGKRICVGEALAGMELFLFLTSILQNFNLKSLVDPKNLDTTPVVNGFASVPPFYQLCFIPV
Chain of Cytochrome P450 2D6 (P10635 whole entry): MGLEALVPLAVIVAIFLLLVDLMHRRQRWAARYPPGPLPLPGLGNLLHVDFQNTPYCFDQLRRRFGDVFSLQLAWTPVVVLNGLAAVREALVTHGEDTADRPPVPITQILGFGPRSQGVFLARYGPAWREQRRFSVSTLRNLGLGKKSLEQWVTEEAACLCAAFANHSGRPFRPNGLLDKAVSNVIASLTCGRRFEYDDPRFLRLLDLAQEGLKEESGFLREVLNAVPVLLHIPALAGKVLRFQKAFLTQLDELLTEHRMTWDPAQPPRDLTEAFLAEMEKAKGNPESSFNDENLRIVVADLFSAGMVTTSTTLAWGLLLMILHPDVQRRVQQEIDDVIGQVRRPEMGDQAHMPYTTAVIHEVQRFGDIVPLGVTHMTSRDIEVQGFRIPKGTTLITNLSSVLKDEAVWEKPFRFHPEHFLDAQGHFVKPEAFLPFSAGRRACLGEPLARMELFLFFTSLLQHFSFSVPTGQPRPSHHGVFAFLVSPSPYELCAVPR
Chain of Histone-lysine N-methyltransferase EZH2 (Homo sapiens, UniProt Q15910, Y641N) (Q15910 whole entry Y641N): as the sequence (Q15910 whole entry) above, with Y641N counted along it
Chain of Histone-lysine N-methyltransferase EZH2 (Homo sapiens), Q15910 [Y641N] (Q15910 whole entry Y641N): as the sequence (Q15910 whole entry) above, with Y641N counted along it
Chain of Voltage-gated inwardly rectifying potassium channel KCNH2 (Q12809 whole entry): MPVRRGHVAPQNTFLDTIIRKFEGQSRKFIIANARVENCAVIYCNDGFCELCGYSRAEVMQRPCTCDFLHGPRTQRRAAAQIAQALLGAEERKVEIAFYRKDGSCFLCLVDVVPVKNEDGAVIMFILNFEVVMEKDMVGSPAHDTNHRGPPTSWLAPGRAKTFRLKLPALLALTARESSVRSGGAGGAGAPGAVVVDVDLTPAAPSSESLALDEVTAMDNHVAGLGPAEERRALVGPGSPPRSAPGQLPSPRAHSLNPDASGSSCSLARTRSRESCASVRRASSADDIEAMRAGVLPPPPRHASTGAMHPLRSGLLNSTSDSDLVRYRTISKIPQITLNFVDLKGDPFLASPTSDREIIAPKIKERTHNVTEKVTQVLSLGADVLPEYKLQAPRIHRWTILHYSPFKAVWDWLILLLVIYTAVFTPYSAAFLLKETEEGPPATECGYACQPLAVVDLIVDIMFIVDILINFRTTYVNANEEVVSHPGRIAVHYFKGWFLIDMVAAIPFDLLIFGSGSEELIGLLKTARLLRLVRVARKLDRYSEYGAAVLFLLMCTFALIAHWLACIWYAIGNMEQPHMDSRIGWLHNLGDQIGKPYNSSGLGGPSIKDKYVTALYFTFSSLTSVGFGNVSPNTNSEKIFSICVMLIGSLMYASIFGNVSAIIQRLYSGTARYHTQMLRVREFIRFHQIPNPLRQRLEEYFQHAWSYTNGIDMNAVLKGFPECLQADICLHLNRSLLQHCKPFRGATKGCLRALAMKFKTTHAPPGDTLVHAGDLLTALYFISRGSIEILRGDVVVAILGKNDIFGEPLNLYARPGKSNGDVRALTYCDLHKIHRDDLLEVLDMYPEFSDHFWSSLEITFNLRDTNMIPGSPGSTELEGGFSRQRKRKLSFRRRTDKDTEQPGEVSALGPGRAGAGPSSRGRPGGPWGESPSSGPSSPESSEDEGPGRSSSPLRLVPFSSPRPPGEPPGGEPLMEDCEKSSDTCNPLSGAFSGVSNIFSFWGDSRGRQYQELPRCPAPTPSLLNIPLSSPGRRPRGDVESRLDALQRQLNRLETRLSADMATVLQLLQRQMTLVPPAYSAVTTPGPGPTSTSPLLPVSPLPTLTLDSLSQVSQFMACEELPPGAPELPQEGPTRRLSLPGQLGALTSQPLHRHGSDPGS

microsomal CLint at 1 µM [1]: 39 µL/min/mg | IC50 (Cytochrome P450 2C9): > 30000 nM | solubility thermodynamic [5]: 315 µg/mL (≈ 674 µM) | IC50 (KARPAS-422 [7]): 6 nM | IC90 (KARPAS-422 [7]): 60 nM | logD [8]: 1.9 | solubility kinetic [9]: 538 µM (≈ 251 µg/mL) | IC50 [10]: 4 nM | Papp at […], 2 µM [11]: 4.8 ×10⁻⁶ cm/s | IC50 (Cytochrome P450 2D6): > 30000 nM | hepatocyte CLint [12]: 60.1 µL/min/1e6 cells | T1/2 [15]: 6 h | Ki [16]: < 0.1 nM | Ki [17]: 70 nM | Ki [19]: < 0.1 nM | hepatocyte CLint [21]: 109 µL/min/1e6 cells | T1/2 [22]: 22 h
SMILES: COc1cc(C)[nH]c(=O)c1CN1CCc2c(Cl)cc([C@H](OC)C3COC3)c(Cl)c2C1=O [MEVROMETOSTAT]
Activity (Salmonella typhimurium): Non-Toxic | Activity (Mus musculus [2]): Non-Toxic | IC50 [3]: > 100000 nM | Activity (KARPAS-422 [4]): Active | inhibition in vivo at 300 mg/kg (Mus musculus [6]): 47.9% | inhibition in vivo at 100 mg/kg (Mus musculus [13]): 45.4% | Activity (KARPAS-422 [14]): Active | TGI (KARPAS-422 [18]): Active | inhibition in vivo at 100 mg/kg (Mus musculus [20]): 13.8%
